Assay outcomes (PubChem BioAssay)
ADAM10 inh: human ADAM10 inhibitors, primary screen, biochemical, QFRET, HTS; 370,000 compounds, 0.62% hits; AID 720582, 2013; recombinant ADAM10, EDANS/DABCYL FRET peptide cleavage, 3 h; Disintegrin and metalloproteinase domain-containing protein 10 (Homo sapiens), O14672; inhibition, % at 7 µM;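 active = inhibition above a per-campaign cutoff equal to the mean of compounds falling between control-based bounds plus 3 SD, cut at about 20% in these data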;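 also: 0% = DMSO wells while the 100% control is not disclosed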
SENP1 inh: human SENP1 catalytic domain inhibitors, primary screen, biochemical, FRET, uHTS; Sentrin-specific protease 1 (Homo sapiens), Q9P0U3; recombinant SENP1 catalytic domain, CyPet-SUMO1-YPet FRET cleavage; inhibition, % at 10 µM; 360,000 compounds, 0.21% hits;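 active = inhibition at least 30% at 10 µM, raw YFP signal under a set limit, fluorescence ratio 0.5 to 1.5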;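 also: 0% = enzyme with DMSO and 100% = no enzyme wells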
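Assay system: hSENP1 catalytic domain, recombinant. Amount: SENP1 enzyme, 20 pM final. Schedule: 50 min reaction, RT, dark. Technique: FRET, CFP and YFP emission. Control set: no-enzyme wells low, DMSO-plus-enzyme wells high control.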
ADAM17 inh: ADAM17 inhibitors, primary screen, biochemical, QFRET. Disintegrin and metalloproteinase domain-containing protein 17 (Homo sapiens), P78536. recombinant ADAM17, EDANS/DABCYL FRET peptide cleavage. inhibition, % at 6.95 µM. 370,000 compounds, 0.83% hits. AID 720648, 2013;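 active = inhibition above the mean of compounds lying between control limits plus 3 SD, set per campaign, cut at about 8.5% in these data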;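 also: 0% = DMSO-only wells as the low control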
FAS-TE inh: FAS thioesterase domain inhibitors, primary screen, biochemical, fluorescence intensity, uHTS; inhibition, % at 15 µM; recombinant FAS-TE, OMFH fluorogenic substrate, fluorescence endpoint; 360,000 compounds, 0.67% hits; Fatty acid synthase (Homo sapiens), P49327;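 active = compounds whose normalised, plate-corrected inhibition of enzyme fluorescence in the single-dose primary screen is 50% or more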;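 also: 0% = DMSO with enzyme and 100% = substrate without enzyme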
Target sequence (P49327 whole entry, looked up, the tested form may be a part): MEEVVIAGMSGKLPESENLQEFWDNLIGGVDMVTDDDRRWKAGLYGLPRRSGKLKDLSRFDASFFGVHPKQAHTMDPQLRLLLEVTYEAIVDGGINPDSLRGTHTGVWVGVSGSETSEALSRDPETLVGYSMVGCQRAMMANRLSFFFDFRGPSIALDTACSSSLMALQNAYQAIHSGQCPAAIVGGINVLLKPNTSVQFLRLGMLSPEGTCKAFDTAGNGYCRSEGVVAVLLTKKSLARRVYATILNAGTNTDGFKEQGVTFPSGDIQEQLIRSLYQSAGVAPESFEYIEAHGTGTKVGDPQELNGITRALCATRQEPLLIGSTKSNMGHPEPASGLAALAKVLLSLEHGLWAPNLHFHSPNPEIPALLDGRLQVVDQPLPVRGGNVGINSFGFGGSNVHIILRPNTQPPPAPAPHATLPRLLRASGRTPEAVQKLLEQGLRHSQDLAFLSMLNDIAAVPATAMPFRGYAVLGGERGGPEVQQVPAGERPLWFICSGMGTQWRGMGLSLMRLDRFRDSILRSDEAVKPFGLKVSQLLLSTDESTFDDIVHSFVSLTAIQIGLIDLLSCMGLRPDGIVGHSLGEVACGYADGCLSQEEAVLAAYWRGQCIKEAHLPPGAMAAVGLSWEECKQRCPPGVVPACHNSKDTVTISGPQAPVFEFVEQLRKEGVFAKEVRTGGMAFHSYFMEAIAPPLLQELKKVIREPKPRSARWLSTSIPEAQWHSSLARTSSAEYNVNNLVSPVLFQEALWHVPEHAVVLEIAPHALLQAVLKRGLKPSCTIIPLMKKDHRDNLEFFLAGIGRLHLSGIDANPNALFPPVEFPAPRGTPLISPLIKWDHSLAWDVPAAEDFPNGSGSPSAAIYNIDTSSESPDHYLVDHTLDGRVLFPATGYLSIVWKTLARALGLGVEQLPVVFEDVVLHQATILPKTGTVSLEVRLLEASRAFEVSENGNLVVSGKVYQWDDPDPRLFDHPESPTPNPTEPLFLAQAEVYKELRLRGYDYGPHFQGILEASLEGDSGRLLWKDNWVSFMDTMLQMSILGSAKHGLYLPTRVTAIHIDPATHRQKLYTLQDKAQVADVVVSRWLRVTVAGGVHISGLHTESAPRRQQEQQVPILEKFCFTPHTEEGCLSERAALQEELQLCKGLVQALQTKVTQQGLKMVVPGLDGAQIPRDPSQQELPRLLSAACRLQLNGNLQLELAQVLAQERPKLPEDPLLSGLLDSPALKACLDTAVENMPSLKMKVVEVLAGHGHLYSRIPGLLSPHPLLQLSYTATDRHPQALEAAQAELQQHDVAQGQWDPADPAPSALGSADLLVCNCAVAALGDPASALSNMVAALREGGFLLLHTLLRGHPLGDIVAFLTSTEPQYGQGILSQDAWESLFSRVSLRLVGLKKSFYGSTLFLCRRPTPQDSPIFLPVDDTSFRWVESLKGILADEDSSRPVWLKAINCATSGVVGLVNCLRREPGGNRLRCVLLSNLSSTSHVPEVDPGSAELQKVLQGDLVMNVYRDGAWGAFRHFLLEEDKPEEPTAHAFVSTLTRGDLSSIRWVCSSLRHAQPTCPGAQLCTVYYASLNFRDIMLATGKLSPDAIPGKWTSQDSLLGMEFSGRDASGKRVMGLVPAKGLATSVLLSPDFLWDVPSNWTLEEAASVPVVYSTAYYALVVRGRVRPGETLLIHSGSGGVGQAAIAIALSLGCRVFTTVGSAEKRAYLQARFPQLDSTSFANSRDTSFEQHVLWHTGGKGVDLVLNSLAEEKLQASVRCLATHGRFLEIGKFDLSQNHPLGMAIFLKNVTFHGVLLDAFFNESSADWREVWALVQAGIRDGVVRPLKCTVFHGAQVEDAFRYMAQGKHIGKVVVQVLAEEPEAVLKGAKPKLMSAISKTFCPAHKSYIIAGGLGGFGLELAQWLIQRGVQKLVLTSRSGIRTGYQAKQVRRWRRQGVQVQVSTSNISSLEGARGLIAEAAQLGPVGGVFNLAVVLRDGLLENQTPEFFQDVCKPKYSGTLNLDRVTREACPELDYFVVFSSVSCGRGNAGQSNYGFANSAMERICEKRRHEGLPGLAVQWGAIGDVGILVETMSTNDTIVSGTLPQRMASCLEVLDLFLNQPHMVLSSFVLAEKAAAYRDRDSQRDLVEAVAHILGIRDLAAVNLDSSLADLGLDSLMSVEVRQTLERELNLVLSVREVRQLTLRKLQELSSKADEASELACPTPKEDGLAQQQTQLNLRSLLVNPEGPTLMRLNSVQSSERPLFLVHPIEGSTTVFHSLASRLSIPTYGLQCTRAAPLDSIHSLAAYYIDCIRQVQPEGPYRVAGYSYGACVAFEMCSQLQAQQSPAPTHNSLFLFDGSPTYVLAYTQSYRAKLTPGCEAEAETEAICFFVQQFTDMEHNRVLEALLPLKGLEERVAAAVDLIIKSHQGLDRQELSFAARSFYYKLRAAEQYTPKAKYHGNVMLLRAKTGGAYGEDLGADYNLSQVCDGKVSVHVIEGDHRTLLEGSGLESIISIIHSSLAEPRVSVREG
SENP1 inh conf: human SENP1 catalytic domain inhibitors, confirmation, biochemical, FRET endpoint, single concentration; shares compounds with SENP1 inh; recombinant SENP1, CyPet-SUMO1-YPet FRET cleavage; inhibition, % at 10 µM; 520 compounds, 34% hits; AID 651678, 2012; in the data active = inhibition mostly above about 35%, no sharp cut-off; inactive = mostly below about 32%;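 also: 0% = enzyme with DMSO and 100% = no enzyme control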
SENP1 kinetic: human SENP1 catalytic domain inhibitors, confirmation, biochemical, kinetic FRET, single concentration | shares compounds with SENP1 inh | 520 compounds, 26% hits | inhibition, % at 10 µM | recombinant SENP1, CyPet-SUMO1-YPet FRET kinetic cleavage; in the data active = inhibition mostly above about 32%, no sharp cut-off; inactive = mostly below about 29%;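 also: 0% = DMSO with enzyme and 100% = no enzyme substrate only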
* hit, by the source's call; · = not tested or not shown. A selection: hits, their analogues and other compounds. The true share with any hit is near 1.9%.

SMILES | ADAM10 inh | SENP1 inh | ADAM17 inh | FAS-TE inh | SENP1 inh conf | SENP1 kinetic
O=C(c1ccc(CS(=O)Cc2ccc(Cl)cc2)o1)N1CCN(c2ccccn2)CC1 (configuration not stated) | -5 | 1 | 1 | 0 | · | ·
Cc1nc(C)c(C(=O)OCC(=O)Nc2ccccc2SCC#N)s1 | -1 | 45* | -1 | -16 | 6 | 8
Cc1onc(-c2ccccc2Cl)c1C(=O)Nc1cccc(S(=O)(=O)N2CCOCC2)c1 | -17 | 1 | 0 | 2 | · | ·
CCCCCCCCN1C(=O)[C@@H](CC(=O)NCCC(C)C)C[C@@]2(C(=O)OC)C1=C[C@H](COCc1ccccc1)O[C@@H]2C | 5 | · | 2 | · | · | ·
COc1ccccc1N1C(=O)S/C(=C\c2ccc(C)s2)C1=O | 3 | 40* | 0 | -15 | 13 | 14
C=CCN(C)CC#Cc1ccc(C)cc1 | -2 | · | -3 | · | · | ·
Cc1cccc(C(=O)NC(=S)N2CCN(C)CC2)c1 | -5 | 2 | -3 | -7 | · | ·
CC1=C[C@]2(C[N+](Cc3ccccc3)=C(N)N2)n2c(=O)n(-c3ccccc3)c(=O)n2C1 | -2 | · | 3 | · | · | ·
O=[N+]([O-])c1ccc(C=NNc2ccccc2)cc1 | -2 | 72* | -3 | 43 | 59* | 43*
NC(=O)C[n+]1cccc2ccccc21 | -58 | 39* | -19 | -11 | 9 | 9
CCC[C@H]1[C@@H](OC(=O)NCc2ccc(C(F)(F)F)cc2)CC[C@@]23CCCN2C(=O)CCC[C@@H]13 | 1 | · | 0 | · | · | ·
CCCCOc1ccc(C(=O)NC2CCCCN(C(C)C)C2=O)cc1 (configuration not stated) | -12 | · | -2 | · | · | ·
COC(=O)[C@]12C[C@H](CC(=O)NCc3cccs3)C(=O)N(Cc3ccco3)C1=C[C@H](C(C)C)O[C@@H]2C1CC1 | -7 | · | -5 | · | · | ·
O=C(COC(=O)c1cccc(S(=O)(=O)N2CCCCC2)c1)NCc1ccccc1 | -1 | 1 | -6 | 6 | · | ·
Cn1c(/C(C#N)=C(\O)c2ccc(Cl)s2)nc2ccccc21 | 3 | -55 | 3 | 0 | · | ·
COc1ccc(NC(=O)CN(C)CC(=O)NC(=O)NC2CCCCC2)cc1 | -26 | -2 | 1 | 2 | · | ·
CCN1Cc2nnn(Cc3ccccc3)c2-c2cc(N3CCCC3)ccc2S1(=O)=O | -40 | · | -12 | · | · | ·
O=C(O)c1ccc(N/N=C/c2cccc3nccnc23)cc1 | -1 | 53* | -5 | -3 | 46* | 39*
CC(C)CNC(=O)c1ccc(C2SCC(=O)N2Cc2ccccc2)cc1 (configuration not stated) | -16 | 46* | -12 | 5 | 35* | 29
CCN1/C(=C/C=C2/SC(=Nc3cccc4ncccc34)N(C)C2=O)Sc2ccccc21 | -4 | 37* | 0 | -21 | 4 | 8
COc1ccc(CNCC#CC2=CCCCC2)c(OC)c1 | 3 | · | 2 | · | · | ·
N#C/C(C(=O)N1CCOCC1)=C1/SC(Cc2ccccc2)C(=O)N1c1ccccc1 (configuration not stated) | 4 | 37* | 1 | -5 | -5 | 4
C=CCNC(=O)c1ccc(C2SCC(=O)N2Cc2ccco2)cc1 (configuration not stated) | -6 | -2 | -4 | -2 | · | ·
CCCCn1c(N)c(N(CCOC)C(=O)c2cc(=O)[nH]c3ccccc23)c(=O)[nH]c1=O | -30 | -8 | -5 | -9 | · | ·
C=CCOC(=O)C1=C(C)N=c2sc(=C3C(=O)N(CC(=O)O)c4ccccc43)c(=O)n2C1c1ccc(OC)cc1 (configuration not stated) | -7 | · | -4 | · | · | ·
SMILES | ADAM10 inh | SENP1 inh | ADAM17 inh | FAS-TE inh | SENP1 inh conf | SENP1 kinetic
C=CCOc1c(Br)cc(/C=C2/NC(=S)N(C(C)=O)C2=O)cc1OC | 2 | 55* | 1 | -3 | 40* | 57*
COC(=O)C1=C(C)N(Cc2cccc(C(F)(F)F)c2)C(=NCc2cc(OC)c(OC)c(OC)c2)NC1c1cccc(C(F)(F)F)c1 (configuration not stated) | -3 | · | 1 | · | · | ·
O=C1C2C(c3ccccc3)C=CC(c3ccccc3)C2C(=O)N1c1ccccn1 (configuration not stated) | -5 | 41* | -4 | 5 | 54* | 46*
Cc1ccc(C(=O)CCC(=O)OCC(=O)Nc2ccccc2SCC#N)cc1 | -4 | 46* | -3 | -6 | 15 | 15
N=c1oc2ccc([N+](=O)[O-])cc2cc1C(=O)NCc1ccccc1 | -2 | 57* | -3 | 37 | 60* | 34
C=CC[C@@H](CC(=O)N[C@H](CO)Cc1ccccc1)C(=O)N[C@H](COC(=O)[C@@H](CC=C)CC(=O)OC(C)(C)C)Cc1c[nH]c2ccccc12 | 12 | 1 | 7 | 19 | · | ·
O=c1[nH]c2cc3ccccc3cc2nc1-c1nnnn1Cc1ccccc1 | -8 | 41* | -5 | -1 | 80* | 50*
O=C(Nc1ccc2c(c1)OCO2)C(=O)c1c[nH]c2ccccc12 | 4 | 31* | -2 | -4 | 37 | 32*
Cc1ccc(-c2nc3ncccn3c2Nc2ccc3c(c2)OCO3)o1 | -4 | 43* | -5 | -4 | 19 | 13
Cc1nc2cc(NCc3ccc(Cl)cc3)ccc2n1C | -15 | 31* | -5 | -2 | 18 | 14
CC(/C=C1\SC(=S)N(NC(=O)c2ccc(C)cc2)C1=O)=C\c1ccccc1 | · | -4 | · | 18 | · | ·
CC1Sc2ccc(S(=O)(=O)N3CCC(C(=O)NCCc4ccccc4)CC3)cc2NC1=O (configuration not stated) | 9 | 2 | -1 | 0 | · | ·
O=C1C=C(c2cccc(Cl)c2O)C[C@@H](c2ccc3c(c2)OCO3)C1 | 8 | 50* | 2 | 29 | 95* | 77*
COc1cc(/C=C2\SC(=S)N(CC(=O)O)C2=O)ccc1OC(=O)c1ccco1 | 6 | 39* | 2 | 2 | 83* | 63*
COc1cc(/C=C2/SC(=S)N(CC(=O)O)C2=O)ccc1OC(=O)c1ccco1 | -7 | 32* | -2 | 0 | 84* | 65*
Cc1c(C#N)c(O)[nH]c(=O)c1N=Nc1ccc(Br)cc1C(=O)O | -1 | 38* | -3 | 4 | 57* | 34*
COc1ccc(OC)c(CCNC(=O)c2ccc3c(=O)[nH]c4c(C(=O)NC(C)C)sc(=S)n4c3c2)c1 | 3 | 50* | 1 | 33 | 41* | 40*
Cc1cc2c(C)nc(N/N=C/c3ccc([N+](=O)[O-])cc3)nc2o1 | -5 | 36* | 0 | 1 | 32 | 19
O=c1[nH]c2cc3ccccc3cc2nc1-c1nnnn1C1CCCC1 | 2 | 70* | 2 | 0 | 125* | 78*
Cc1cc2c(c(=O)o1)[C@@]1(C(=O)N(C)c3c(Br)cccc31)C1=C(CCCC1=O)O2 | -3 | · | 0 | · | · | ·
Cc1ccc(NC(=O)c2ccc(NCc3ccco3)c([N+](=O)[O-])c2)cc1Cl | 3 | 37* | 0 | -12 | 24 | 17
